For one compound, IC50 results are on record in ChEMBL document CHEMBL5154665, “Design, synthesis, biochemical evaluation, radiolabeling and in vivo imaging with high affinity class-IIa histone deacetylase inhibitor for molecular imaging and targeted therapy” (Eur J Med Chem, 2022).

Assay [1] in a line: Inhibition of HDAC class 2b in human THP-1 cells using TFA-lysine as fluorogenic substrate by fluorescence microplate reader assay. Type of assay: cell-based.
Assay [2] deals with T1, Class 1 histone deacetylase (Homo sapiens, UniProt Q13547+O15379+Q92769+Q9BY41). Nature of the assay: Inhibition of HDAC class 1 in human THP-1 cells using TFA-lysine as fluorogenic substrate by fluorescence microplate reader assay. Type of assay: cell-based.
For assay [3], the target named is T1, Class 1 histone deacetylase. Nature of the assay: Inhibition of HDAC class 1 in human L3.6pl cells using TFA-lysine as fluorogenic substrate by fluorescence microplate reader assay. Type of assay: cell-based.
In a further assay the target is Histone deacetylase 2 (Homo sapiens, UniProt Q92769). The experiment in a line: Inhibition of recombinant human HDAC2 using fluorogenic substrate by fluorescence microplate reader assay. In short, it runs like this:
(§1)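 Recombinant human HDAC isoforms were tested at 9 inhibitor dilutions in commercial fluorogenic enzyme kits, per the manufacturer's protocol. For class IIa enzymes, deacetylation of a TFA-lysine substrate lets trypsin release a fluorophore, read on a microplate reader. IC50 came from a nonlinear fit of % HDAC activity inhibition against compound concentration.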

For a further assay, the target named is Histone deacetylase 9 (Homo sapiens, UniProt Q9UKV0). Nature of the assay: Inhibition of recombinant human HDAC9 using fluorogenic substrate by fluorescence microplate reader assay. Summed up:
as §1

Assay [4] can be described thus: Inhibition of HDAC class 2a in human HT-29 cells using TFA-lysine as fluorogenic substrate by fluorescence microplate reader assay. Type of assay: cell-based. In short, it runs like this: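 HT-29 cells were plated at 200,000 cells/well in RPMI without phenol red with 0.1% FBS, with 100 µM Boc-Lys-TFA for class IIa or 200 µM Boc-Lys-Ac for class I/IIb. Compounds ran as an 11-point curve (5% final DMSO), with 5 µM trichostatin A as the positive control. Incubation was 3 h at 37 °C, then trypsin developer with Tween 80 for 1 h to lyse cells and release fluorophore.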

The next assay has as its target Histone deacetylase 3 (Homo sapiens, UniProt O15379). The experiment in a line: Inhibition of recombinant human HDAC3 using fluorogenic substrate by fluorescence microplate reader assay. In short, it runs like this: as §1
Another assay addresses Histone deacetylase 4 (Homo sapiens, UniProt P56524). Nature of the assay: Inhibition of recombinant human HDAC4 using fluorogenic substrate by fluorescence microplate reader assay. In short, it runs like this: as §1
The target in another assay is Histone deacetylase 1 (Homo sapiens, UniProt Q13547). The experiment in a line: Inhibition of recombinant human HDAC1 using fluorogenic substrate by fluorescence microplate reader assay. Summed up: as §1
A short description of assay [5]: Inhibition of HDAC class 2b in human PANC-1 cells using TFA-lysine as fluorogenic substrate by fluorescence microplate reader assay. Type of assay: cell-based.
The target in the next assay is T2, Histone deacetylase 11 (Homo sapiens, UniProt Q96DB2).
T2 sequence (Q96DB2 whole entry): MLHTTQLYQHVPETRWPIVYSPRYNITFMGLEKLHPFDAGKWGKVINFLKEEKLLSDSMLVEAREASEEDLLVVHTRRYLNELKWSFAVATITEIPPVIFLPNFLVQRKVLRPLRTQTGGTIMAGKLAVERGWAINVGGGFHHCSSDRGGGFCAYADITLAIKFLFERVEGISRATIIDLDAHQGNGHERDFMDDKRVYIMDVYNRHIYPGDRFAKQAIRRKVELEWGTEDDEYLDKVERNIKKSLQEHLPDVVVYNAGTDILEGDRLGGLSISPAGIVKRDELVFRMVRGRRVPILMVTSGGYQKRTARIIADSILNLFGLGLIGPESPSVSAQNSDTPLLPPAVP
Nature of the assay: Inhibition of recombinant human HDAC11 using fluorogenic substrate by fluorescence microplate reader assay. Summed up: as §1

Assay [6] deals with T3, Protein deacetylase HDAC6 (Homo sapiens, UniProt Q9UBN7).
T3 sequence (Q9UBN7 whole entry): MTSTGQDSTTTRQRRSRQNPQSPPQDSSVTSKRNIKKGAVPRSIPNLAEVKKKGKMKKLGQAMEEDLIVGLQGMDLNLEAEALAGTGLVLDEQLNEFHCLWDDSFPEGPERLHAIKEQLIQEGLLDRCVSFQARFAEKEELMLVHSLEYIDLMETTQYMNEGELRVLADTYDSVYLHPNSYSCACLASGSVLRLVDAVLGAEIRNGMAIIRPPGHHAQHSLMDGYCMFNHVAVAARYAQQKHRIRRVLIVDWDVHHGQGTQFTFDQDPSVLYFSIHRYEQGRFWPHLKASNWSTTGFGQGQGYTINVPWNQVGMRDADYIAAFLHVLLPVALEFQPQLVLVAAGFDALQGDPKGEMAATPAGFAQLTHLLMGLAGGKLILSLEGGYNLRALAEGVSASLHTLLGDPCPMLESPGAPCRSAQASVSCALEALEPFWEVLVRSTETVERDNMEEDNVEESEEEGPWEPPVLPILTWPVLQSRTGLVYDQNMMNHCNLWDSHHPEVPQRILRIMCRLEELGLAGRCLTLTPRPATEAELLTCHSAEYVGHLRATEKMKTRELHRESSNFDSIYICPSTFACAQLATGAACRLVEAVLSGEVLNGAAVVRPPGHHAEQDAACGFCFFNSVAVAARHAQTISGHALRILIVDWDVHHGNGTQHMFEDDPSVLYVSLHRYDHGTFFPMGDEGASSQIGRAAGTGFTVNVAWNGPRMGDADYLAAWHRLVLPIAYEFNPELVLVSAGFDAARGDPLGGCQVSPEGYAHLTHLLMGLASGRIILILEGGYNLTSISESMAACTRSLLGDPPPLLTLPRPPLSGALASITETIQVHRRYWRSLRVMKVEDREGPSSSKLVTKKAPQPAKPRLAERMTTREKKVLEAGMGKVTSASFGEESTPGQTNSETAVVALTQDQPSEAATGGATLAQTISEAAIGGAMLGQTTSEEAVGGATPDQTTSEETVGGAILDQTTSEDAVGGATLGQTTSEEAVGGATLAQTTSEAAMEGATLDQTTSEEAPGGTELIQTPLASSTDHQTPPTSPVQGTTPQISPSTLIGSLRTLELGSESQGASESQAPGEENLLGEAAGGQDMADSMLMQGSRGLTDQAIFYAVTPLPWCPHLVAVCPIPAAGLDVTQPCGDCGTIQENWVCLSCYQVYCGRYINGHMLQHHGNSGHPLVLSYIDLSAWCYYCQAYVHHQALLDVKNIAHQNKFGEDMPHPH
The experiment in a line: Inhibition of recombinant human HDAC6 using fluorogenic substrate by fluorescence microplate reader assay. In short, it runs like this:
as §1

Assay [7] in a line: Inhibition of HDAC class 2a in human HT-29 cells using Boc-Lys-TFA as substrate incubated for 3 hrs by microplate reader assay. The settings on record: HT-29, 3 h. The class given is cell-based.
For assay [8], the target named is T1, Class 1 histone deacetylase. The experiment in a line: Inhibition of HDAC class 1 in human PANC-1 cells using TFA-lysine as fluorogenic substrate by fluorescence microplate reader assay. Type of assay: cell-based.

Molecules are shown by their SMILES.

The IC50 is the concentration that inhibits the measured activity by half.

Chain of Histone deacetylase 2 (Q92769 whole entry, canonical isoform): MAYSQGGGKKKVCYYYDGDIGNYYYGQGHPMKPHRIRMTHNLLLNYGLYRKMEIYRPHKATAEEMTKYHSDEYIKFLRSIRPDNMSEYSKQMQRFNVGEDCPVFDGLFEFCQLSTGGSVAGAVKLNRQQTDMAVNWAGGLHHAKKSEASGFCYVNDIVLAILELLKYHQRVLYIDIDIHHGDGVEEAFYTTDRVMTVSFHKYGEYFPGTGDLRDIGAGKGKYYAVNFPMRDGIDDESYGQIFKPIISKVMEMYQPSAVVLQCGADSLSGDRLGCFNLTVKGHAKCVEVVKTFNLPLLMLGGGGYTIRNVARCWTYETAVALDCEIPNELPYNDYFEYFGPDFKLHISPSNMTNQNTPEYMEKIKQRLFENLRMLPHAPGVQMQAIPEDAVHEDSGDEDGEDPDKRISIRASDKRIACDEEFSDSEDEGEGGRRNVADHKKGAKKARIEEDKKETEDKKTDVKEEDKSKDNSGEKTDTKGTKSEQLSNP
Chain of Histone deacetylase 4 (P56524 whole entry): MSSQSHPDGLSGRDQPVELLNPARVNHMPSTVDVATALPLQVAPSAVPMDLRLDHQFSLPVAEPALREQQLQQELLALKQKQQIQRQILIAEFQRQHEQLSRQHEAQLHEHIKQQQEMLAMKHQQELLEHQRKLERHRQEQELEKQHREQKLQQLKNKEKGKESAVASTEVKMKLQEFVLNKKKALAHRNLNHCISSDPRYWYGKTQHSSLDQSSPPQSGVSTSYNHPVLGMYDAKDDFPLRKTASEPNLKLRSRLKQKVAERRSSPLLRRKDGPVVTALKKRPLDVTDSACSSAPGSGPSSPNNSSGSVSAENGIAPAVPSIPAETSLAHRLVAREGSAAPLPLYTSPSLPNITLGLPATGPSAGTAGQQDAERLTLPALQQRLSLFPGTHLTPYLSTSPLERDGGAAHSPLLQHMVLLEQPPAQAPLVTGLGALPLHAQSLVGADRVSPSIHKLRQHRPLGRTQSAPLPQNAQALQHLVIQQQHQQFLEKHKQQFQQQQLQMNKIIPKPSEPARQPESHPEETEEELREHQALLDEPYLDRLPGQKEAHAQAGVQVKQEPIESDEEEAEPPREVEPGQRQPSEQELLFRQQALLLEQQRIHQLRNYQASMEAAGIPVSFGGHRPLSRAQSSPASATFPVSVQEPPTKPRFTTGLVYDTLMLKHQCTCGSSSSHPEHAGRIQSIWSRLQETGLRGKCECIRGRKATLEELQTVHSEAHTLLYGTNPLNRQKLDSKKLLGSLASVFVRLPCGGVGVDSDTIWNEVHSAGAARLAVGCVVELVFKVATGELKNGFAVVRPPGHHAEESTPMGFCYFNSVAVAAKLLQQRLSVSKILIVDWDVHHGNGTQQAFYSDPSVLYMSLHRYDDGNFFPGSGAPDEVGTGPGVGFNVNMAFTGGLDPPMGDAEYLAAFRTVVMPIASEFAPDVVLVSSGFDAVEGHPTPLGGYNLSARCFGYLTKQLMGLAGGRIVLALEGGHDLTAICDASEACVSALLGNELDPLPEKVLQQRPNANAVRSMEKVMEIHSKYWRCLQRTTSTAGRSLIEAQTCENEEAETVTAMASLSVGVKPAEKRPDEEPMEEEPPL
Chain of Histone deacetylase 3 (O15379 whole entry): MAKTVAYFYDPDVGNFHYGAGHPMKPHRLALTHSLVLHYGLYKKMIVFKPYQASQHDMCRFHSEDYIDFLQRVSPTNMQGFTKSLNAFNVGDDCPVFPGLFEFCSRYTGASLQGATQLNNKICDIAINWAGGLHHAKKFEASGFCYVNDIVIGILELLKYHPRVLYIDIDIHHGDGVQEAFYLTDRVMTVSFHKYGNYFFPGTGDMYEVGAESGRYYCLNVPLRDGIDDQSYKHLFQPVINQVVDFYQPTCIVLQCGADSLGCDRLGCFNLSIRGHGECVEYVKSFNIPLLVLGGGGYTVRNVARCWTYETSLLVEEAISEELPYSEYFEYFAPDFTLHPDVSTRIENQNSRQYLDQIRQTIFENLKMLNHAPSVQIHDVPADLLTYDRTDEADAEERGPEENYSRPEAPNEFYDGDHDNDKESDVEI
Chain of Histone deacetylase 1 (Q13547 whole entry): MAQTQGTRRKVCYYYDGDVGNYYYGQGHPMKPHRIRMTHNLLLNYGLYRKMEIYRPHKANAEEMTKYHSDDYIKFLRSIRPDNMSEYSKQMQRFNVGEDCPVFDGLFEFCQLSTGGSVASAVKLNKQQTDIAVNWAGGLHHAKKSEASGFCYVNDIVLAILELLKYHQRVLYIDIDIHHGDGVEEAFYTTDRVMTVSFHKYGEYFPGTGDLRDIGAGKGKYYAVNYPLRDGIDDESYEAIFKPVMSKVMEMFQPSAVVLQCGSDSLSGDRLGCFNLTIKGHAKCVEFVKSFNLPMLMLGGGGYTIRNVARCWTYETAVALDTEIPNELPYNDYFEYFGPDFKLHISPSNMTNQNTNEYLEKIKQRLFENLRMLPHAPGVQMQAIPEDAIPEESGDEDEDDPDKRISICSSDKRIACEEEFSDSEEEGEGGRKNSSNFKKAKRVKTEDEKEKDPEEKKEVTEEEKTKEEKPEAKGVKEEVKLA
Chain of Histone deacetylase 9 (Q9UKV0 whole entry): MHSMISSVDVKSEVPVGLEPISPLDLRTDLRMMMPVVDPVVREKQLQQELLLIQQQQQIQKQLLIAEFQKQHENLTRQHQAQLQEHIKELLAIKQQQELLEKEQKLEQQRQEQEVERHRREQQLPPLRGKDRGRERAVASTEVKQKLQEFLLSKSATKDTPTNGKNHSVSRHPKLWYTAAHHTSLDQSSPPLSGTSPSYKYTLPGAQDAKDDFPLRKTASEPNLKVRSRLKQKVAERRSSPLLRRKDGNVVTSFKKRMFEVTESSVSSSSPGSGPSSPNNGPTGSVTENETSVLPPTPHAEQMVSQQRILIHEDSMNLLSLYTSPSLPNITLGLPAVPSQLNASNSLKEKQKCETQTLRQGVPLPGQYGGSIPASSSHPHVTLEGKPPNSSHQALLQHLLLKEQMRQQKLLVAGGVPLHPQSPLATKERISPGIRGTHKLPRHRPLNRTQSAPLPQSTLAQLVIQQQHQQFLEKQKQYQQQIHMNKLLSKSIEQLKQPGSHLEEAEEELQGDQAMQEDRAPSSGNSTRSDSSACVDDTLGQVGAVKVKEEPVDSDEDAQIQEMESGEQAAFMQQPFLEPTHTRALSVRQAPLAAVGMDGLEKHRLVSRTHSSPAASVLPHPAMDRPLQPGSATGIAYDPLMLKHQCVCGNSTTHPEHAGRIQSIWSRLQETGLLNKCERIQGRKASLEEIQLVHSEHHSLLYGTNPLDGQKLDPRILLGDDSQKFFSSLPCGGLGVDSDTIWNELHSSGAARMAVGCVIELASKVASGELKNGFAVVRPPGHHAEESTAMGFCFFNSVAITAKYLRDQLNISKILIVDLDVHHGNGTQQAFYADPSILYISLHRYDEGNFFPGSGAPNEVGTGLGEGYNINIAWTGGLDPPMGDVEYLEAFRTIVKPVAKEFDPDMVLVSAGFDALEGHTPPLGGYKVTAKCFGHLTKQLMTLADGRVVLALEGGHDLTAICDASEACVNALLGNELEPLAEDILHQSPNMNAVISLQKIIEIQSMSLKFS

With `CC(C)(CNC(=O)c1cccc(-c2noc(C(F)(F)F)n2)c1)c1coc(-c2ccccc2)n1`, the IC50 in [1] is above 5 µM; in assay [2], above 5 µM; in assay [3] it was above 5 µM; on Histone deacetylase 2, above 5 µM; on Histone deacetylase 9, 0.0024 µM; in assay [4], 1 µM. Moreover, the IC50 on Histone deacetylase 3 is above 5 µM; on Histone deacetylase 4, 0.128 µM; at Histone deacetylase 1 it was above 5 µM; in assay [5], above 5 µM; at Histone deacetylase 11 it was above 5 µM; in assay [6], above 5 µM. Moreover, the IC50 in assay [7] is 1 µM; in [8], above 5 µM.
